Bioassay records: PubChem BioAssay, several laboratories
FAS-TE inh – blocks the thioesterase domain of human fatty acid synthase; P49327; recombinant FAS-TE, OMFH fluorogenic substrate, fluorescence endpoint; inhibition, % at 15 µM; 360,000 tested, 0.67% active; AID 602261;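 active means compounds whose normalised, plate-corrected inhibition of enzyme fluorescence in the single-dose primary screen is 50% or more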;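 further: 0% = DMSO with enzyme and 100% = substrate without enzyme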
MT1-MMP act inh – inhibitors of human MT1-MMP activation. P50281. HT1080 RFP-PRO-GFP cells, GFP/RFP ratio fluorescence, overnight; percent of plate control window, DMSO zero. GFP/RFP ratio change, % at 20 µM. 360,000 tested, 0.061% active;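 active means GFP/RFP ratio change of at least 30% with cell ATP level not reduced by more than half and red fluorescence within 50% of control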
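Compound: 20 µM single dose, 1% DMSO / System: HT1080 RFP-PRO-GFP cells / Controls: DMSO and RFP-L50D-GFP cell wells / Read-out basis: GFP/RFP fluorescence ratio / Schedule: overnight compound exposure at 37 °C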
iPSC survival up – hiPSC single-cell survival enhancement; ATPlite luminescence; 100% = ROCK inhibitor wells, 0% = DMSO; 360,000 tested, 0.044% active; survival enhancement, % at 20 µM; in the data active means survival enhancement above about 18%;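 further: cells exposed to compounds for 16 hours before the ATP read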
SKN-1 inh – inhibitors of C. elegans SKN-1; C. elegans VP596 Pgst-4::GFP/RFP ratio, acrylamide-induced, 24 h; 360,000 tested, 0.49% active; inhibition, % at 21.8 µM;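 active means interference check ratio from 0.5 to 1.5 plus GFP to RFP signal ratio inhibition reaching or exceeding a fixed threshold, cut at about 30% in these data, passing the limit was not always enough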
DAGLB inhibitor – diacylglycerol lipase beta (human) inhibition; inhibition, % at 5.17 µM; Q8NCG7; AID 504411; HEK293T DAGLB membrane lysate, EnzChek fluorogenic substrate; 340,000 tested, 0.059% active; in the data active means inhibition above about 34%;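 further: 0% = enzyme with vehicle and 100% = wells lacking enzyme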
Target sequence (Q8NCG7 whole entry, looked up): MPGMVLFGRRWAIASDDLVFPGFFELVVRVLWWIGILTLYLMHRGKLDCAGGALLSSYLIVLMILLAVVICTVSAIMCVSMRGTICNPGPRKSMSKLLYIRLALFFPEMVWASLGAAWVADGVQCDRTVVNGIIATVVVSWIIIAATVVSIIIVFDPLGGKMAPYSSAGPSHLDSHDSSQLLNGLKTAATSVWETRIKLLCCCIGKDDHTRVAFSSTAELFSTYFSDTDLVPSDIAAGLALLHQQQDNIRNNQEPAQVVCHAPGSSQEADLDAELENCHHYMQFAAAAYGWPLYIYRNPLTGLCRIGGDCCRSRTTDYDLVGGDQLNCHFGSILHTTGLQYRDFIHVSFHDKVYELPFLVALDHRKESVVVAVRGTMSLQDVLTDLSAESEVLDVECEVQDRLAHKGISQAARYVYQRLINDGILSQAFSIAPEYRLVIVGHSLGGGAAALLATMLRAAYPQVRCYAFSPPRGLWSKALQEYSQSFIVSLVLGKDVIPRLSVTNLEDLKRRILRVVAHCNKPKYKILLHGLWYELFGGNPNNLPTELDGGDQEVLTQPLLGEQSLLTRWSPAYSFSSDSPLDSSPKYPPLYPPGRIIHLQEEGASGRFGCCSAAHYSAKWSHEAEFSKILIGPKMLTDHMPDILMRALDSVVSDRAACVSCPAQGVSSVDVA
* = called active by the depositor; nt = not tested or not shown; ! = not active in a repeat. A selection: hits, their analogues and other compounds. The true share with any hit is near 1.3%.

SMILES	FAS-TE inh	MT1-MMP act inh	iPSC survival up	SKN-1 inh	DAGLB inhibitor
Cc1c(-n2c(CN3C(=O)c4ccccc4C3=O)nc3ccccc3c2=O)c(=O)n(-c2ccccc2)n1C	-2.3	1.6	-1.1	39.5*	1.2
O=C(Nc1ccc2c(c1)OCCO2)C(c1ccnc2ccccc12)N1CCN(c2ccc(F)cc2)CC1 (centres undefined)	23.9	10.6	1.0	0.2	nt
CC(C)C1COC(c2cccc3ccccc23)=N1 (centres undefined)	14.0	3.9	-1.4	37.1*	-6.6
Clc1ccc(-c2cn3cc(Br)ccc3n2)cc1Cl	-0.9	0.2	-3.4	56.8*	-5.3
O=C(CN(Cc1ccco1)C(=O)CNS(=O)(=O)c1ccc(Cl)cc1)NC1CCCCC1	2.8	-5.3	-4.3	37.5*	-2.0
O=C(CNC(=O)c1ccccc1)OC(C(=O)Nc1cc(C(F)(F)F)ccc1Cl)c1ccccc1 (centres undefined)	12.6	-0.7	18.6*	-6.0	-4.0
O=C(Nc1nc(-c2ccc(Cl)s2)cs1)c1ccco1	21.0	2.4	0.3	85.2*	-7.8
O=C(C=Cc1ccccc1)c1cc(Br)ccc1O	13.9	4.1	-2.3	43.3*	-14.8
Cc1cccc(C(=O)O/N=C(\N)c2ccccn2)c1	-7.4	-1.2	-0.6	36.8*	-2.6
COc1ccc(Br)c(Cn2c(C)c(C(=O)NCc3ccc(F)cc3)sc2=O)c1	25.6	1.6	-0.8	-3.6	nt
Cc1nc2c(OCc3ccccc3)cccn2c1N(C)C(=O)C1CCCCC1	-1.7	-0.1	-0.1	5.9	nt
O=[N+]([O-])c1ccc(Nc2nccc(Cl)n2)cc1	7.7	-2.1	0.1	44.5*	nt
COc1cccc(N2CC(O)=C(c3ccccc3)C2=N)c1	-8.3	1.2	10.5	35.2*	1.4
Cc1nc(SCc2ccccc2)c2ccsc2n1	16.8	1.5	-0.2	5.1	-12.1
C=CCNc1nc(NCCN2CCOCC2)nc(N2CCOCC2)n1	-11.1	-4.2	1.0	35.0*	1.6
COc1ccc(CC(=O)Nc2nnc(SCc3ccccc3)s2)cc1S(=O)(=O)N1CCOCC1	2.7	-2.5	3.8	60.9*	0.8
CCOC(=O)N1CCN(c2ncnc3c2cnn3-c2ccc(OC)cc2)CC1	-6.7	6.8	1.4	47.9*	2.8
O=S(=O)(Nc1nc2c(s1)CCCC2)c1ccc2ccccc2c1	3.3	1.3	4.9	-0.7	3.0
Cc1c(N=C/C=C2/N(C)c3ccccc3C2(C)C)c(=O)n(-c2ccccc2)n1C	-7.3	-0.3	-1.1	38.8*!	-1.8
CCNC(=O)N(C)c1c(CC)nc2ccc(C(=O)N3CCN(C(=O)c4ccco4)CC3)cn12	-7.2	1.6	0.3	9.7	nt
COC(=O)CSc1nc2cc3c(cc2cc1C#N)OCO3	-2.5	-5.6	-2.3	26.2	1.6
Cc1onc(-c2ccccc2)c1C(=O)Nc1nc2c(s1)C(=O)CC(C)(C)C2	-3.5	3.5	-0.9	40.3*	1.3
CC(C)Cc1ccc(-c2cc3nc(NCCc4ccc(S(N)(=O)=O)cc4)ccn3n2)cc1	18.0	-10.9	-3.2	-4.5	nt
COc1ccc(NC(=O)/C(C#N)=C/c2c(C)nn(-c3ccc(F)cc3)c2Cl)cc1Cl	44.9	2.7	-0.2	3.3	-2.3
O=C(c1ccccc1)c1c[nH]c2cc3c(cc2c1=O)OCCO3	-4.5	-1.2	3.9	47.4*	-3.4
SMILES	FAS-TE inh	MT1-MMP act inh	iPSC survival up	SKN-1 inh	DAGLB inhibitor
Cc1ccc(S(=O)(=O)NCc2ccccc2)cc1C(=O)NCC(=O)Nc1c(C)cccc1C	-4.4	5.1	1.8	16.6	2.1
c1cnc2ccc(-c3ccc4ncccc4c3)cc2c1	0.1	-3.9	-0.9	73.8*	-2.7
O=C(Nc1cccc(S(=O)(=O)N2CCCCCC2)c1)c1ccc2ccccc2n1	31.8	-10.8	1.4	6.8	-9.1
O=C(Nc1nc(-c2nc3ccccc3s2)cs1)c1ccco1	-2.3	4.2	0.5	9.3	-7.6
O=C(Nc1sc2c(c1C(=O)c1ccc(Cl)cc1)CCCC2)c1cccnc1	20.6	-6.1	3.7	35.3*	-4.6
Cc1cccc(C2=NN(c3ccc(Br)cc3)[C@@H](C(=O)N3CCOC3=O)[C@@H]2c2ccccc2)c1	71.8*	-2.1	-1.8	6.3	-1.2
Cc1ccc(NC(=S)c2nc3ccccc3s2)cc1	16.9	1.4	-3.6	35.3*	0.6
CCCn1c(CCNC(=O)c2cccs2)nc2ccccc21	1.1	-1.8	-1.2	-3.8	0.9
Cc1nn(C(=O)CCC(=O)NCc2cccc(F)c2)c2ccccc12	-2.6	-6.1	0.1	34.5*	-0.4
CC1CCN(c2ccc([N+](=O)[O-])cc2C(=O)N2CCOCC2)CC1	-1.9	0.7	-0.3	15.3	-2.5
Cc1ccc(C)c(NC(=O)CCc2ccc(C)o2)c1	-4.7	3.7	2.6	15.1	0.4
CCCCn1c(=O)[nH]c(=O)c2c1nc(CN1C(=O)c3ccccc3S1(=O)=O)n2CCC	-0.6	-5.6	-4.6	12.8	1.1
O=C(Nc1ccccc1)Nc1csc2ccccc12	22.7	-2.5	-0.8	35.4*	nt
O=C(NCCCN1CCOCC1)c1[nH]c(C(F)(F)F)nc1-c1ccccc1	-7.2	3.4	4.0	12.3	nt
O=C(CSc1nc(O)c(C2CCCCC2)c(=O)[nH]1)NCC1CCCO1 (centres undefined)	-4.4	-3.0	0.6	31.2*	0.8
COc1ccc(CN2CCC[C@]3(N[C@H](c4ccc(OC)cc4)[C@@H]4C(=O)N(C)C(=O)[C@@H]43)C2=O)cc1	-10.6	-1.7	1.1	-20.9	0.3
CC/C(=N\Nc1ccc([N+](=O)[O-])cc1)c1ccccc1	48.2	-11.3	0.6	35.0*	0.3
C[C@@H]1CN([C@H](C)CO)C(=O)c2cc(Br)cnc2O[C@@H]1CN(C)C(=O)NC1CCCC1	-5.1	0.6	-0.7	7.5	-2.8
CN(C)c1ccc(/C=C/c2ccc3ccccc3[n+]2C)cc1	-24.0	86.6	-2.3	87.6	13.6
CC(C)CC(C(=O)NCc1ccccn1)N1C(=O)c2ccccc2C1=O (centres undefined)	-5.6	-2.1	-0.4	41.8*	1.6
CS(=O)(=O)N1CCC(C(=O)Nc2ccc(Cl)cc2Cl)CC1	-7.5	3.9	0.1	10.7	0.8
CSCCC(C(=O)Nc1c(C)cccc1C)N1CCN(c2ccc(F)cc2)CC1 (centres undefined)	4.2	6.2	-1.1	9.6	nt
CC1C/C(=C/c2ccncc2)C(=O)/C(=C/c2ccncc2)C1 (centres undefined)	-2.9	-19.2	52.7*	2.8	-14.8
CC(C)c1cccc(-c2csc(C(O)c3cccc(Cl)c3)n2)c1 (centres undefined)	19.7	3.7	3.6	1.0	nt
Cn1nc(N)c2ncc(-c3ccc(Cl)cc3)nc21	-0.2	0.2	-1.2	-3.3	-1.1
